Test results published in article PMC6682128 (ACS Omega, 2019).

Columns and labels:
Cytotoxicity assay [1] = assay type: cell-based; settings: human
Method in brief: (§1)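 Replicon cells (Huh5-2, Huh7.5-3a or Huh7.5-4a) were seeded at 10^4 per well and grown 24 h in complete DMEM. They were then exposed for three days to serial dilutions of test compound or DMSO solvent. Lysates were assayed for ATP by chemiluminescence, normalised to Bradford total protein. CC50 was obtained by nonlinear regression against log concentration.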

[2] = system: HCV genotype 1b (strain Con1) replicon; assay: HCV genotype 1b replicon luciferase assay in Huh5-2 cells; assay type: cell-based, Hepatitis C virus; settings: EC50 comparison
[3] = system: Huh7.5-4a (ED43) replicon cells; assay: Cytotoxicity assay; assay type: cell-based, human; settings: ATP levels
Method in brief: as §1

Cytotoxicity assay [4] = assay type: cell-based; settings: human, Huh7.5-3a (S52) replicon cells
Method in brief: as §1

HCV NS5A (Con1) = assay type: cell-based, Hepatitis C virus; settings: Huh5-2 cells; for cell viability (nuclei staining with propidium iodide): 0.5 and 0.05 nM; for NS5A protein levels by indirect immunofluorescence: highest compound concentration used (0.5 nM)
[5] = system: HCV genotype 1b (+) strand RNA; assay: HCV RNA quantification by RT-qPCR in Huh5-2 replicon cells; assay type: cell-based, Hepatitis C virus; settings: 0.05 nM compound, Huh5-2 cells, normalized to YWHAZ

CCOC(=O)N[C@H](C(=O)N1CCC[C@H]1C(=O)Nc1ccc(C#CC#Cc2ccc(NC(=O)[C@@H]3CCCN3C(=O)[C@@H](NC(=O)OCC)C(C)C)cc2)cc1)C(C)C [1b, Diethyl((2S,2′S)-((2S,2′S)-(((buta-1,3-diyne-1,4-diylbis(4,1-phenylene))bis(azanediyl))bis(carbonyl))bis(pyrrolidine-2,1-diyl))bis(3-methyl-1-oxobutane-1,2-diyl))dicarbamate]
CC50 at 3 days (Cytotoxicity assay [1]): 2.58 µM
fold more active than compound 1n [2]: 3 fold

CC(C)[C@H](NC(=O)OCc1ccccc1)C(=O)N1CCC[C@H]1C(=O)Nc1ccc(C#CC#Cc2ccc(NC(=O)[C@@H]3CCCN3C(=O)[C@@H](NC(=O)OCc3ccccc3)C(C)C)cc2)cc1 [1e, Dibenzyl((2S,2′S)-((2S,2′S)-(((buta-1,3-diyne-1,4-diylbis(4,1-phenylene))bis(azanediyl))bis(carbonyl))bis(pyrrolidine-2,1-diyl))bis(3-methyl-1-oxobutane-1,2-diyl))dicarbamate]
CC50 at 3 days (Cytotoxicity assay [1]): > 20 µM
fold less active than compound 1b [2]: 28 fold

COC(=O)N[C@H](C(=O)N1CCC[C@H]1C(=O)Nc1cccc(C#CC#Cc2cccc(NC(=O)[C@@H]3CCCN3C(=O)[C@@H](NC(=O)OC)C(C)C)c2)c1)C(C)C [2a, Dimethyl((2S,2′S)-((2S,2′S)-(((buta-1,3-diyne-1,4-diylbis(3,1-phenylene))bis(azanediyl))bis(carbonyl))bis(pyrrolidine-2,1-diyl))bis(3-methyl-1-oxobutane-1,2-diyl))dicarbamate]
CC50 at 3 days (Cytotoxicity assay [1]): > 200 µM
CC50, genotype 4a (ED43) [3]: >200 000 nM
CC50 at 3 days (Cytotoxicity assay [4]): > 200 µM

CC(C)[C@H](NC(=O)OCc1ccccc1)C(=O)N1CCC[C@H]1C(=O)Nc1cccc(C#CC#Cc2cccc(NC(=O)[C@@H]3CCCN3C(=O)[C@@H](NC(=O)OCc3ccccc3)C(C)C)c2)c1 [2e, Dibenzyl((2S,2′S)-((2S,2′S)-(((buta-1,3-diyne-1,4-diylbis(3,1-phenylene))bis(azanediyl))bis(carbonyl))bis(pyrrolidine-2,1-diyl))bis(3-methyl-1-oxobutane-1,2-diyl))dicarbamate]
CC50 at 3 days (Cytotoxicity assay [1]): > 10 µM
fold less active than 2b [2]: 22 fold

CCOC(=O)N[C@@H](CC(C)C)C(=O)N1CCC[C@H]1C(=O)Nc1cccc(C#CC#Cc2cccc(NC(=O)[C@@H]3CCCN3C(=O)[C@H](CC(C)C)NC(=O)OCC)c2)c1 [2f, Diethyl((2S,2′S)-((2S,2′S)-(((buta-1,3-diyne-1,4-diylbis(3,1-phenylene))bis(azanediyl))bis(carbonyl))bis(pyrrolidine-2,1-diyl))bis(4-methyl-1-oxopentane-1,2-diyl))dicarbamate]
CC50 at 3 days (Cytotoxicity assay [1]): > 200 µM
cell viability (nuclei staining with propidium iodide) (HCV NS5A (Con1)): not affected
NS5A protein levels by indirect immunofluorescence (HCV NS5A (Con1)): almost undetectable levels
HCV RNA replication reduced to (relative to control) [5]: ~90%
CC50, genotype 4a (ED43) [3]: >200 000 nM
CC50 at 3 days (Cytotoxicity assay [4]): > 200 µM

CCOC(=O)N[C@H](C(=O)N1CCC[C@@H]1C(=O)Nc1cccc(C#CC#Cc2cccc(NC(=O)[C@H]3CCCN3C(=O)[C@@H](NC(=O)OCC)C(C)C)c2)c1)C(C)C [2j, Diethyl((2S,2′S)-((2R,2′R)-(((buta-1,3-diyne-1,4-diylbis(3,1-phenylene))bis(azanediyl))bis(carbonyl))bis(pyrrolidine-2,1-diyl))bis(3-methyl-1-oxobutane-1,2-diyl))dicarbamate]
CC50 at 3 days (Cytotoxicity assay [1]): > 10 µM

CCOC(=O)N[C@@H](C(=O)N1CCC[C@@H]1C(=O)Nc1cccc(C#CC#Cc2cccc(NC(=O)[C@H]3CCCN3C(=O)[C@H](NC(=O)OCC)C(C)C)c2)c1)C(C)C [2k, Diethyl((2R,2′R)-((2R,2′R)-(((buta-1,3-diyne-1,4-diylbis(3,1-phenylene))bis(azanediyl))bis(carbonyl))bis(pyrrolidine-2,1-diyl))bis(3-methyl-1-oxobutane-1,2-diyl))dicarbamate]
CC50 at 3 days (Cytotoxicity assay [1]): > 10 µM

CCOC(=O)N[C@@H](CC(C)C)C(=O)N1CCC[C@@H]1C(=O)Nc1cccc(C#CC#Cc2cccc(NC(=O)[C@H]3CCCN3C(=O)[C@H](CC(C)C)NC(=O)OCC)c2)c1 [2l, Diethyl((2S,2′S)-((2R,2′R)-(((buta-1,3-diyne-1,4-diylbis(3,1-phenylene))bis(azanediyl))bis(carbonyl))bis(pyrrolidine-2,1-diyl))bis(4-methyl-1-oxopentane-1,2-diyl))dicarbamate]
CC50 at 3 days (Cytotoxicity assay [1]): > 10 µM

CCOC(=O)N[C@H](CC(C)C)C(=O)N1CCC[C@@H]1C(=O)Nc1cccc(C#CC#Cc2cccc(NC(=O)[C@H]3CCCN3C(=O)[C@@H](CC(C)C)NC(=O)OCC)c2)c1 [2m, Diethyl((2R,2′R)-((2R,2′R)-(((buta-1,3-diyne-1,4-diylbis(3,1-phenylene))bis(azanediyl))bis(carbonyl))bis(pyrrolidine-2,1-diyl))bis(4-methyl-1-oxopentane-1,2-diyl))dicarbamate]
CC50 at 3 days (Cytotoxicity assay [1]): > 10 µM

CCOC(=O)N[C@@H](C(=O)N1CCC[C@H]1C(=O)Nc1cccc(C#CC#Cc2cccc(NC(=O)[C@@H]3CCCN3C(=O)[C@H](NC(=O)OCC)C(C)C)c2)c1)C(C)C [2n, Diethyl((2R,2′R)-((2S,2′S)-(((buta-1,3-diyne-1,4-diylbis(3,1-phenylene))bis(azanediyl))bis(carbonyl))bis(pyrrolidine-2,1-diyl))bis(3-methyl-1-oxobutane-1,2-diyl))dicarbamate]
CC50 at 3 days (Cytotoxicity assay [1]): > 20 µM
fold more active than 2b [2]: about 6 fold

COC(=O)N[C@@H](CC(C)C)C(=O)N1CCC[C@H]1C(=O)Nc1cccc(C#CC#Cc2cccc(NC(=O)[C@@H]3CCCN3C(=O)[C@H](CC(C)C)NC(=O)OC)c2)c1 [2o, Dimethyl((2S,2′S)-((2S,2′S)-(((buta-1,3-diyne-1,4-diylbis(3,1-phenylene))bis(azanediyl))bis(carbonyl))bis(pyrrolidine-2,1-diyl))bis(4-methyl-1-oxopentane-1,2-diyl))dicarbamate]
CC50 at 3 days (Cytotoxicity assay [1]): > 20 µM

COC(=O)N[C@H](CC(C)C)C(=O)N1CCC[C@H]1C(=O)Nc1cccc(C#CC#Cc2cccc(NC(=O)[C@@H]3CCCN3C(=O)[C@@H](CC(C)C)NC(=O)OC)c2)c1 [2p, Dimethyl((2R,2′R)-((2S,2′S)-(((buta-1,3-diyne-1,4-diylbis(3,1-phenylene))bis(azanediyl))bis(carbonyl))bis(pyrrolidine-2,1-diyl))bis(4-methyl-1-oxopentane-1,2-diyl))dicarbamate]
CC50 at 3 days (Cytotoxicity assay [1]): > 200 µM
fold more active than 2o [2]: about 3 × 10^5 fold
CC50, genotype 4a (ED43) [3]: >200 000 nM
CC50 at 3 days (Cytotoxicity assay [4]): > 200 µM

CCOC(=O)N[C@H](CC(C)C)C(=O)N1CCC[C@H]1C(=O)Nc1cccc(C#CC#Cc2cccc(NC(=O)[C@@H]3CCCN3C(=O)[C@@H](CC(C)C)NC(=O)OCC)c2)c1 [2q, Diethyl((2R,2′R)-((2S,2′S)-(((buta-1,3-diyne-1,4-diylbis(3,1-phenylene))bis(azanediyl))bis(carbonyl))bis(pyrrolidine-2,1-diyl))bis(4-methyl-1-oxopentane-1,2-diyl))dicarbamate]
CC50 at 3 days (Cytotoxicity assay [1]): > 200 µM
cell viability (nuclei staining with propidium iodide) (HCV NS5A (Con1)): not affected
NS5A protein levels by indirect immunofluorescence (HCV NS5A (Con1)): almost undetectable levels
HCV RNA replication reduced to (relative to control) [5]: 56%
CC50, genotype 4a (ED43) [3]: >200 000 nM
CC50 at 3 days (Cytotoxicity assay [4]): > 200 µM

COC(=O)N[C@H](C(=O)N1CCC[C@H]1c1nc(-c2ccc(-c3ccc(-c4c[nH]c([C@@H]5CCCN5C(=O)[C@@H](NC(=O)OC)C(C)C)n4)cc3)cc2)c[nH]1)C(C)C [daclatasvir, reference compound]
CC50 at 3 days (Cytotoxicity assay [1]): 17.7 µM
CC50, genotype 4a (ED43) [3]: 17 700 nM
CC50 at 3 days (Cytotoxicity assay [4]): 17.7 µM
